Most compounds without a hit are left out; they make up all but 3.1% or so of the library.
GalR3 antag = GalR3 antagonists in HEK293 cells, primary screen, cell-based, fluorescence readout. Galanin receptor type 3 (Homo sapiens), O60755. HEK293 GalR3-CNG cAMP membrane potential fluorescence; galR3 body fused to GalR1 C-terminus. inhibition, % at 3 µM. actives 0.44% (n = 360,000);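 active = inhibition above the screen-wide average plus 3 SD, cut at about 13% in these data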;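 note: forskolin and galanin both at EC90 stimulate the cells; cAMP rise reported by CNG channel membrane potential dye signal; 0% = forskolin plus galanin with DMSO and 100% = forskolin alone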
CHO parental Ca = ATP-evoked calcium signal inhibitors, parental CHO, primary screen, counter-screen for OX1R antagonist project, cell-based, fluorescence, Fluo-8 calcium dye. actives 0.63% (n = 330,000). inhibition, % at 5.6 µM. parental CHO-K1, ATP-induced calcium, Fluo-8 fluorescence. AID 463079, 2010;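 active = inhibition above that plate's mean sample inhibition plus 3 SD, cut at about 26% in these data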;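 note: 0% = ATP-challenged DMSO wells and 100% = DMSO wells without ATP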
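Assay system: parental CHO cells; Read-out basis: percent inhibition of ATP-evoked calcium rise, normalized to controls; Benchmarks: ATP and no-ATP DMSO wells; Compound dosing: single nominal dose of 5.6 µM per compound; Signal: Fluo-8 calcium dye fluorescence; Also added: ATP as calcium-mobilizing challenge; Repeats: singlicate.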
GPR7 antagonist = GPR7 receptor antagonists, primary screen, cell-based, fluorescence, single concentration. GPR7-expressing cells, fluorescence antagonist assay. inhibition, % at 4.4 µM. actives 1.1% (n = 290,000); in the data active = inhibition above about 16%, passing the limit was not always enough;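 note: cells stimulated with the agonist NPW; 0% = agonist with vehicle and 100% = vehicle without agonist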
OX1R antag-1 = OX1R (HCRTR1) antagonists, primary screen, fluorescence, CHO/OX1R cells, Fluo-8 calcium, orexin A | inhibition, % at 5 µM | Fluo-8 calcium fluorescence | actives 0.43% (n = 330,000);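 active = inhibition above its plate's threshold, mean inhibition of all tested compounds on the plate plus 3 SD, cut at about 37% in these data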;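 note: 0% = orexin A challenge wells and 100% = SB-334867-A antagonist wells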
Target sequence (O43613 whole entry, looked up): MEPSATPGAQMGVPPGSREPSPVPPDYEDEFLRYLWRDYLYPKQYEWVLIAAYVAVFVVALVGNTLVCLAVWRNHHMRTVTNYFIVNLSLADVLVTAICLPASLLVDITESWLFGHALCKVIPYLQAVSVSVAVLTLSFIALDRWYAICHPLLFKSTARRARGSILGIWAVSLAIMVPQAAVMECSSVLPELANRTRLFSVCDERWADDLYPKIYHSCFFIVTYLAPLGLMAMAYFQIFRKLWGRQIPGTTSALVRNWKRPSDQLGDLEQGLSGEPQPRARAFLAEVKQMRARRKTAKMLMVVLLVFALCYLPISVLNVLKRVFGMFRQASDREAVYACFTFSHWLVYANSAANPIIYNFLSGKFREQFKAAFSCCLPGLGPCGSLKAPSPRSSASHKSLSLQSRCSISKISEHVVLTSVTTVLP
OX1R antag-2 = antagonists of human orexin 1 receptor (OX1R); Orexin/Hypocretin receptor type 1 (Homo sapiens), O43613; OX1R-expressing cells, FRET antagonist read-out; inhibition, % at 6.6 µM; actives 1.8% (n = 330,000); AID 485270, 2010; in the data active = inhibition mostly above about 38%, no sharp cut-off; inactive = mostly below about 40%;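 note: 0% = agonist challenge alone and 100% = reference antagonist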
GPR7 antag conf = GPR7 receptor antagonists, confirmation, cell-based, fluorescence, single concentration; inhibition, % at 4.4 µM; shares compounds with GPR7 antagonist; GPR7-expressing cells, calcium fluorescence antagonist mode; actives 52% (n = 2,400); AID 1952, 2009; in the data active = inhibition above about 24%;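 note: stimulated with the GPR7 agonist NPW; 0% = agonist plus vehicle and 100% = vehicle alone without agonist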
MCHR1 antag = MCHR1 antagonists in cells, counter-screen for GPR7 antagonist project, cell-based, fluorescence, human | shares compounds with GPR7 antagonist | MCHR1-expressing cells, fluorescence antagonist assay | AID 2148, 2009 | actives 62% (n = 2,400) | inhibition, % at 4.4 µM; in the data active = inhibition above about 22%;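 note: 0% = vehicle with agonist and 100% = vehicle without agonist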
Active calls of the source: *; . = no result shown.

SMILES | GalR3 antag | CHO parental Ca | GPR7 antagonist | OX1R antag-1 | OX1R antag-2 | GPR7 antag conf | MCHR1 antag
CCCCC1CCC(C(=O)N(CCOC)c2c(N)n(CCCC)c(=O)[nH]c2=O)CC1 (stereo unspecified) | -4 | 4 | . | -15 | 15 | . | .
COc1ccc(OCCOc2ccc(S(=O)(=O)N3CCCC3)cc2[N+](=O)[O-])cc1 | -2 | -10 | . | -7 | 2 | . | .
CC(C)c1nc(SCC(=O)c2c[nH]c3ccccc23)n[nH]1 | -4 | -1 | 33* | -1 | 14 | 8 | 18
CC(c1ccon1)N(C)C(=O)CCc1nnc(C2(c3ccc(Cl)cc3)CCC2)o1 (stereo unspecified) | -4 | 0 | 25* | -23 | 0 | -6 | 4
O=C(CC1Sc2ccccc2NC1=O)Nc1cccc(C(=O)O)c1 (stereo unspecified) | 3 | 7 | 21* | 6 | 10 | -11 | 5
CCCC(=O)Nc1ccc2c(c1)Cc1ccccc1-2 | -4 | 2 | 25* | -13 | 8 | 14 | 24*
COc1ccccc1CNC(=O)CN(C)Cc1ccc(SC)cc1 | -11 | -19 | 26* | -22 | 23 | 37* | 36*
OC(COc1ccc(F)cc1Cl)CN1CCC(Cc2ccccc2)CC1 (stereo unspecified) | -13 | 9 | 42* | -4 | 0 | 21 | 43*
CN(C)CCN(C(=O)/C=C/c1cccs1)c1nc2ccc(Br)cc2s1 | 2 | -11 | 25* | 12 | 7 | 59* | 68*
COc1ccc(NS(=O)(=O)c2ccc3oc(=O)ccc3c2)cc1 | -11 | -2 | -7 | -10 | 11 | . | .
CN(c1ccc(C(=O)NC2CCCC2)cc1)S(=O)(=O)c1ccc(Cl)cc1 | -2 | -6 | 33* | -23 | 18 | 24 | 16
CC(C)c1ccc(NC(=O)[C@H](Cc2c[nH]c3ccccc23)NC(=O)[C@@H]2Cc3ccccc3CN2)cc1 | -7 | -1 | 27* | -14 | 1 | 7 | 3
CC1(C)CC(=O)C(=Cc2cn(-c3ccccc3)nc2-c2ccccc2)C(=O)C1 | -5 | -10 | . | -4 | 8 | . | .
CCOC(=O)N1CCN(C(=S)NC(C)(C)C)CC1 | -3 | -6 | 21* | -3 | 1 | -4 | -7
C=CCN(CC(=O)Nc1c(C)cccc1CC)C(=O)SCCC | -4 | -18 | 27* | -18 | 16 | 20 | 18
CC(=O)c1ccc(N2CCN(C(=O)c3cc4c(s3)CCCC4)CC2)cc1 | -4 | -10 | 26* | -20 | 7 | 30* | 61*
CCCCCCCN1C(Nc2ccccc2)=NC[C@@H]1CC(C)C | -11 | -14 | 44* | -18 | 20 | 40* | 34*
O=C(c1ccccc1)c1coc2ccc(O)c(Cl)c12 | -7 | -14 | -4 | -18 | 16 | . | .
FC(F)(F)c1cccc(-c2nc3nc(Cl)c(Cl)nc3[nH]2)c1 | . | 38* | 25* | -11 | 40* | 37* | 48*
N#Cc1sc2nc(N3CCCCC3)c3c(c2c1N)CCCC3 | -3 | -33 | -14 | -36 | 44 | . | .
CCc1ccc(/C=N/Nc2ncnc3nc[nH]c23)cc1 | 3 | -12 | -22 | -16 | 17 | . | .
O=C(NCCc1cn2ccccc2n1)c1ccccc1F | -5 | -1 | -6 | -10 | 9 | . | .
Cc1ccc2c(c1)c1c(n2CC(O)CNC2CCCC2)CCCC1 (stereo unspecified) | -4 | -5 | 23* | -18 | 3 | 53* | 41*
Cc1cc(NC(=O)c2ccc3c(c2)C(=O)N(c2cccc(C)c2C)C3=O)no1 | 0 | -12 | -16 | -10 | 22 | . | .
CCc1ccc(NC(=O)CSc2ccc(-c3sc(C)nc3C)nn2)cc1 | -2 | -12 | 31* | -25 | 7 | 41* | 76*
SMILES | GalR3 antag | CHO parental Ca | GPR7 antagonist | OX1R antag-1 | OX1R antag-2 | GPR7 antag conf | MCHR1 antag
Cc1onc(-c2c(Cl)cccc2Cl)c1C(=O)N(C)Cc1ccccc1 | -5 | -11 | 1 | -19 | 8 | . | .
C[C@@H]1CN([C@H](C)CO)C(=O)CCCn2nncc2CO[C@@H]1CN(C)S(=O)(=O)c1cccc(F)c1 | -3 | . | . | . | . | . | .
CCCCn1c(NS(=O)(=O)c2ccccc2)c(S(=O)(=O)c2ccc(C)cc2)c2nc3ccccc3nc21 | -1 | -10 | 31* | -8 | 19 | 35* | 41*
Cc1nc(C)c(-c2csc(Nc3ccccn3)n2)s1 | -7 | -10 | -8 | -28 | 4 | . | .
CCOCc1c(C(=O)OCC(=O)Nc2ccccc2C(N)=O)oc2ccccc12 | -5 | -22 | . | -4 | 19 | . | .
CC(=O)c1ccc(C(=O)Nc2ccc3c(c2)C(=O)NC3=O)cc1 | 2 | 4 | 22* | -8 | 9 | -11 | 6
CCC(=O)N1c2ccc(S(=O)(=O)N3CCN(c4ccc([N+](=O)[O-])cc4)CC3)cc2CC1C (stereo unspecified) | -3 | 27 | 36* | 20 | 24 | 33* | 44*
O=C(NCCc1ccccc1)C1CCN(C2CCN(Cc3ccco3)CC2)CC1 | -2 | 8 | -21 | 0 | 14 | . | .
Cc1ccc(-c2cc(C(=O)N/N=C/c3c[nH]c4ccccc34)[nH]n2)cc1 | -1 | . | 34* | . | . | 18 | 35*
COC(=O)C1=C(C)N(Cc2ccccc2C(F)(F)F)C(=NCc2cc(OC)c(OC)c(OC)c2)NC1c1cccc(C(F)(F)F)c1 (stereo unspecified) | -3 | . | . | . | . | . | .
C=CCn1cc(CN2CCC(C(=O)Nc3cccc(-c4cccc(Cl)c4)c3)CC2)c(C)n1 | -9 | 3 | 41* | 13 | 5 | 41* | 58*
CCN(c1ccccc1)S(=O)(=O)c1ccc(C(=O)N(CCCN(C)C)c2nc3c(C)cccc3s2)cc1 | 0 | -4 | 29* | -1 | 7 | 53* | 52*
CCS(=O)(=O)c1nc(S(=O)(=O)c2ccc(C)cc2)c(N2CCC(C)CC2)s1 | 3 | -10 | 22* | 4 | 23 | 15 | 49*
COc1ccc(C=O)cc1COc1ccc(C)cc1[N+](=O)[O-] | -6 | -9 | 31* | -16 | 43 | 28* | 61*
Cc1ccc(C2NC(=NCc3ccccc3)Nc3nc(C)cc(=O)n32)cc1 (stereo unspecified) | -2 | -9 | 26* | -25 | 6 | 0 | 11
CCOC(=O)CNS(=O)(=O)c1cc(-c2nnc(Nc3ccc4c(c3)OCO4)c3ccccc23)ccc1C | -5 | 57* | 36* | 71* | 24 | 47* | 78*
CN(C)CCCNc1nc(-c2ccccc2)nc2ccccc12 | -2 | -28 | -2 | -16 | 23 | . | .
Cc1cc(C)n(-c2nc(-c3ccccc3)cs2)n1 | -2 | -16 | 4 | 26 | 78 | . | .

Screening data from PubChem BioAssay.
